Reference: ChEMBL document CHEMBL4145519, “Structural investigations on coumarins leading to chromeno[4,3-c]pyrazol-4-ones and pyrano[4,3-c]pyrazol-4-ones: New scaffolds for the design of the tumor-associated carbonic anhydrase isoforms IX and XII” (Eur J Med Chem, 2018)
Calls of active or inactive are those of the source. The calls are words filed in the database; no cut-off is given here.

Tests used:
[1] = molecular target: Carbonic anhydrase 1 (Homo sapiens, UniProt P00915); experiment: Inhibition of human CA1 after 15 mins by stopped-flow CO2 hydration assay
Carbonic anhydrase 1, sequence (P00915 whole entry): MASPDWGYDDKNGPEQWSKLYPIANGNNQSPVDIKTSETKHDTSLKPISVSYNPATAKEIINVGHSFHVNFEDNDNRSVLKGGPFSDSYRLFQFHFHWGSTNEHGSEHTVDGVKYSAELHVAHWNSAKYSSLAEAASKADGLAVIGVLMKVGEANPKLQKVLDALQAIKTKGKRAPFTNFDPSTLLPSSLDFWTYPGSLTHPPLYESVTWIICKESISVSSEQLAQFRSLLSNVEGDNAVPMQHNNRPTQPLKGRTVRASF

[2] = molecular target: Carbonic anhydrase 2 (Homo sapiens, UniProt P00918); experiment: Inhibition of human CA2 after 15 mins by stopped-flow CO2 hydration assay
[3] = molecular target: Carbonic anhydrase 9 (Homo sapiens, UniProt Q16790); experiment: Inhibition of human CA9 after 15 mins by stopped-flow CO2 hydration assay
[4] = molecular target: Carbonic anhydrase 12 (Homo sapiens, UniProt O43570); experiment: Inhibition of human CA12 after 15 mins by stopped-flow CO2 hydration assay
Carbonic anhydrase 12, sequence (O43570 whole entry): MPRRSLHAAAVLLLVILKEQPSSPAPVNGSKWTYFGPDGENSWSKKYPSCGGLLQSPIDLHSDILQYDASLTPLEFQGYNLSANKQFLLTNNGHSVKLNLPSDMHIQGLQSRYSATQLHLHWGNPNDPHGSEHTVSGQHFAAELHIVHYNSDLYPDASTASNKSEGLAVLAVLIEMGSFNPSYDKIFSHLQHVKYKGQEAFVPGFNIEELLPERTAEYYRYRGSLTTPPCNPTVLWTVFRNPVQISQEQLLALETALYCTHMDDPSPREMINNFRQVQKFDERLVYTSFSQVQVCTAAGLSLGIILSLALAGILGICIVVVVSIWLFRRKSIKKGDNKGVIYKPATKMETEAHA

[5] = tested on: HT-29; experiment: Antiproliferative activity against human HT-29 cells at 30 to 300 uM after 48 hrs under normoxic conditions by MTT assay; type: functional, cell-based
Summary of the method: (§1)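 HT-29 colon cancer cells in DMEM high glucose with 20% FBS were seeded at 1·10^4/well. After 24 h they were exposed to 0–300 μM compound for 16, 48 or 72 h in air (20% O2, 5% CO2, 37 °C). MTT (1 mg/ml) was added for 30 min, formazan dissolved in DMSO and read at 550 nm. Viability is relative to untreated control (100%). Quadruplicates on ≥3 cell batches, mean ± SEM.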

[6] = tested on: HT-29; experiment: Antiproliferative activity against human HT-29 cells at 30 to 300 uM after 48 hrs under hypoxic conditions by MTT assay; type: functional, cell-based
Summary of the method: (§2)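 Hypoxic workstation at 0.1% O2, 5% CO2 and residual N2. HT-29 cells (DMEM high glucose, 20% FBS; 1·10^4/well) were treated 24 h post-plating with 0–300 μM compound for 16, 48 or 72 h. Viability was measured by MTT reduction (1 mg/ml, 30 min, 37 °C; DMSO-dissolved formazan, A550) and expressed as % of untreated control. Quadruplicates, ≥3 batches, mean ± SEM.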

[7] = tested on: HT-29; experiment: Antiproliferative activity against human HT-29 cells after 16 hrs under normoxic conditions by MTT assay; type: functional, cell-based; summary of the method: as §1
[8] = tested on: HT-29; experiment: Antiproliferative activity against human HT-29 cells at 30 to 300 uM after 72 hrs under hypoxic conditions by MTT assay; type: functional, cell-based; summary of the method: as §2
[9] = tested on: HT-29; experiment: Antiproliferative activity against human HT-29 cells at 30 to 100 uM after 16 hrs under normoxic conditions by MTT assay; type: functional, cell-based; summary of the method: as §1
[10] = Solubility of the compounds at 300 uM; type: physicochemical
[11] = tested on: HT-29; experiment: Antiproliferative activity against human HT-29 cells at 30 to 100 uM after 48 hrs under normoxic conditions by MTT assay; type: functional, cell-based; summary of the method: as §1
[12] = tested on: HT-29; experiment: Antiproliferative activity against human HT-29 cells at 30 to 300 uM after 16 hrs under normoxic conditions by MTT assay; type: functional, cell-based; summary of the method: as §1
[13] = tested on: HT-29; experiment: Antiproliferative activity against human HT-29 cells at 100 uM after 48 hrs under normoxic conditions by MTT assay; type: functional; summary of the method: as §1
[14] = tested on: HT-29; experiment: Antiproliferative activity against human HT-29 cells at 100 uM after 72 hrs under hypoxic conditions by MTT assay; type: functional; summary of the method: as §2
[15] = tested on: HT-29; experiment: Antiproliferative activity against human HT-29 cells at 30 to 100 uM after 72 hrs under normoxic conditions by MTT assay; type: functional, cell-based; summary of the method: as §1
[16] = tested on: HT-29; experiment: Antiproliferative activity against human HT-29 cells at 30 to 100 uM after 72 hrs under hypoxic conditions by MTT assay; type: functional, cell-based; summary of the method: as §2
[17] = tested on: HT-29; experiment: Antiproliferative activity against human HT-29 cells at 30 uM after 48 hrs under hypoxic conditions by MTT assay; type: functional; summary of the method: as §2

Ki [1] [nM]	Ki [2] [nM]	Ki [3] [nM]	Ki [4] [nM]	Structure (SMILES)	other results
> 10000	> 10000	41.4	> 10000	Cc1cc2nn(-c3ccccc3)c(C)c2c(=O)o1	Activity [5]: Active; Activity [6]: Active; Activity [7]: Dose-dependent effect; Activity [8]: Active
> 10000	> 10000	28.4	674	COc1c(C(C)=O)c(=O)oc2ccccc12	–
> 10000	> 10000	59.4	360	Cc1nn(-c2ccccc2)c2c1c(=O)oc1ccc(N(C)C)cc12	–
> 10000	> 10000	–	> 10000	Cc1ccc(-n2nc(C)c3c(=O)oc4ccccc4c32)cc1	Activity [9]: Active; solubility [10]: Insoluble; Activity [11]: Active
> 10000	> 10000	44.2	357	CC(=O)c1c(O)c2cc([N+](=O)[O-])ccc2oc1=O	–
> 10000	> 10000	8.5	7.1	Cc1nn(-c2ccccc2)c2c1c(=O)oc1ccc(Br)cc12	–
> 10000	> 10000	37.8	360	Cc1nn(-c2ccccc2)c2c1c(=O)oc1ccc(NCc3ccccc3)cc12	–
> 10000	> 10000	37.6	> 10000	O=c1oc2ccccc2c2nn(-c3ccccc3)cc12	–
> 10000	> 10000	801	6060	Cc1nn(-c2ccccc2)c2c1c(=O)oc1cc(Cl)c([N+](=O)[O-])cc12	–
> 10000	> 10000	57.9	819	Cc1nn(-c2ccccc2)c2c1c(=O)oc1cc(Cl)ccc12	–
> 10000	> 10000	34.5	> 10000	Cc1nn(-c2ccccc2)c2c1c(=O)oc1ccc(N)cc12	Activity [12]: Active; Activity [5]: Active; Activity [6]: Active; Activity [8]: Active
> 10000	> 10000	561	6400	CC(=O)c1cc2cc([N+](=O)[O-])c(Cl)cc2oc1=O	–
> 10000	> 10000	90.7	706	COc1c(C(C)=O)c(=O)oc2ccc(Br)cc12	–
> 10000	> 10000	77.9	583	Cc1nn(-c2ccccc2)c2c1c(=O)oc1ccc(NC(=O)Nc3ccccc3)cc12	–
> 10000	> 10000	290	672	O=c1oc2ccccc2c2nn(Cc3ccccc3)c(Cc3ccccc3)c12	–
> 10000	> 10000	371	732	Cc1nn(Cc2ccccc2)c2c1c(=O)oc1ccccc12	–
> 10000	> 10000	15.3	> 10000	Cc1nn(-c2ccccc2)c2c1c(=O)oc1ccc(NC(=O)c3ccccc3)cc12	Activity [12]: Active; Activity [5]: Active; Activity [13]: 50%; Activity [8]: Active; Activity [14]: 40%
> 10000	> 10000	809	4530	CC(=O)c1cc2ccc(Cl)cc2oc1=O	–
> 10000	> 10000	25.2	> 10000	Cc1c2c(=O)oc3ccc(Br)cc3c2nn1-c1ccccc1	–
> 10000	> 10000	152	7.8	CC(=O)c1cc2ccccc2oc1=O [3-ACETYLCOUMARIN]	–

Ki [1] [nM]	Ki [2] [nM]	Ki [3] [nM]	Ki [4] [nM]	Structure (SMILES)	other results
> 10000	> 10000	8.2	5.6	CC(=O)c1c(O)c2cc(Br)ccc2oc1=O	Activity [9]: Active; Activity [6]: Active; solubility [10]: Insoluble; Activity [13]: 35%; Activity [15]: Active; Activity [11]: Active; Activity [16]: Active
> 10000	> 10000	44.9	695	CC(=O)c1cc2cc([N+](=O)[O-])ccc2oc1=O	–
> 10000	> 10000	31.5	819	O=c1oc2ccccc2c2c1c(Cc1ccccc1)nn2Cc1ccccc1	–
> 10000	> 10000	51.3	737	CNc1ccc2oc(=O)c3c(C)nn(-c4ccccc4)c3c2c1	–
> 10000	> 10000	555	33.3	Cn1nc2c(c1Cc1ccccc1)c(=O)oc1ccccc12	–
> 10000	> 10000	35.9	453	CC(=O)c1c(O)c2ccccc2oc1=O	–
> 10000	> 10000	76.8	27.3	Cc1nn(-c2ccccc2C(=O)O)c2c1c(=O)oc1ccccc12	–
> 10000	> 10000	26.6	518	Cc1cc2c(c(C)nn2-c2ccccc2)c(=O)o1	–
> 10000	> 10000	35.8	360	Cc1c2c(=O)oc3ccc([N+](=O)[O-])cc3c2nn1-c1ccccc1	–
> 10000	> 10000	1960	24.7	Cc1nn(-c2ccc(C(=O)O)cc2)c2c1c(=O)oc1ccccc12	–
> 10000	> 10000	40.2	> 10000	COc1ccc(-n2nc(C)c3c(=O)oc4ccccc4c32)cc1	–
> 10000	> 10000	27.1	> 10000	Cc1nn(-c2ccccc2)c2c1c(=O)oc1ccc([N+](=O)[O-])cc12	Activity [5]: Active; Activity [6]: Active; Activity [7]: Dose-dependent effect
> 10000	> 10000	403	> 10000	Cc1nn(-c2ccc(Cl)cc2)c2c1c(=O)oc1ccccc12	–
> 10000	> 10000	19.7	343	Cn1nc(Cc2ccccc2)c2c(=O)oc3ccccc3c21	–
> 10000	> 10000	9.6	5.8	Cc1nn(-c2ccccc2)c2c1c(=O)oc1ccccc12	Activity [5]: Active; Activity [6]: Active; Activity [7]: Dose-dependent effect
> 10000	> 10000	26.8	646	CC(=O)Nc1ccc2oc(=O)c3c(C)nn(-c4ccccc4)c3c2c1	–
> 10000	> 10000	38.1	593	Cc1c2c(=O)oc3ccccc3c2nn1-c1ccccc1	–
> 10000	> 10000	46.4	737	CCOc1c(C(C)=O)c(=O)oc2ccc(Br)cc12	–
> 10000	> 10000	30.1	> 10000	O=c1oc2ccccc2c2c1cnn2-c1ccccc1	Activity [12]: Active; Activity [5]: Active; Activity [6]: Active; Activity [17]: <=70%
